Bioassay records from PubChem BioAssay.
Hits are enriched below; roughly 2.8% of the tested compounds scored in any of these assays.
Mcl-1 Bim block = inhibitors of Bim-Mcl-1 interaction, human; Bead-based flow cytometry, Bim peptide-Mcl-1 binding; inhibition, % at 10 µM; actives 0.1% (n = 190,000); AID 1009; in the data active = inhibition above about 40%;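 also: 0% = no compound tracer wells and 100% = peptide blocker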
Target sequence (Q07820 whole entry, looked up): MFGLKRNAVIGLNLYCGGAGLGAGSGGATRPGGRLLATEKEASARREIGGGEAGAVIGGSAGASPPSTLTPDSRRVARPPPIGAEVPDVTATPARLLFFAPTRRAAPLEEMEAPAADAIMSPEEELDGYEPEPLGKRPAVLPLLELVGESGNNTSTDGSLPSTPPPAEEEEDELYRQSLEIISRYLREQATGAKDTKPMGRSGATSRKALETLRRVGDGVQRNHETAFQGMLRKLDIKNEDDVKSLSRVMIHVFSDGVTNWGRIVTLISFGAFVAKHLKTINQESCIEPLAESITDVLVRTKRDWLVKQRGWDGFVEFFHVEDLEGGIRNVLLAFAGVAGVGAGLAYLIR
Arbovirus inh = arbovirus infection inhibition. arbovirus infection cell-based antiviral screen. inhibition, % at 10 µM. actives 0.37% (n = 200,000). AID 1251; in the data active = inhibition above about 30%
Calpain2 inh = inhibitors of pig calpain II; inhibition, % at 16 µM; purified calpain II, fluorogenic peptide substrate, 30 min; actives 0.37% (n = 220,000); AID 1236;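 active = inhibition above about 50%, limit read from the data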
Mcl1 Noxa PPI = disrupts binding of human Mcl-1 to Noxa peptide; inhibition, % at 21.7 µM; actives 1.5% (n = 220,000); Q07820; TR-FRET Mcl-1/Noxa peptide binding, 2 h;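 active = compounds that cut the protein-peptide binding signal by more than 50% relative to plate controls in a single-dose test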;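 also: His-tagged Mcl-1 with rhodamine Noxa BH3 peptide and terbium anti-His antibody; 0% = Mcl-1 plus Noxa peptide wells and 100% = peptide-only wells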
Mcl1-Bid inh = Mcl-1/Bid interaction inhibition; TR-FRET Mcl-1/Bid-Dy647 peptide binding, 1536-well; inhibition, % at 21.7 µM; actives 0.97% (n = 220,000); Q07820;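 active = compounds that cut the binding signal by more than half at the single screening dose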;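 also: His-tagged Mcl-1 with europium anti-His antibody binding Bid BH3 peptide; 0% = Mcl-1 plus peptide wells and 100% = peptide-only wells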
Calb biofilm kill = mixture kills Candida albicans biofilm cells; AID 1242; C. albicans biofilm persisters + clotrimazole, fluorescence viability; primary screen in compound mixtures of four per well; inhibition, % at 7.6 µM; actives 0.02% (n = 120,000);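 active = inhibition above 30.3% in the primary screen of four-compound pools, then above 30% when the compound was retested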;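 also: compounds exposed to preformed 24 h biofilms for 48 h; 0% = untreated biofilm control and 100% = clotrimazole plus chlorhexidine kill blank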
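Assay system: C. albicans biofilms / Medium: RPMI/MOPS medium, pH 7.0 / Schedule: biofilm formation 24 h, compound exposure 48 h, 37 °C / Measured by: Alamar Blue fluorescence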
* marks the source's active call; other numbers are inactive results; i = inactive; . = not tested or not shown; ! = repeats disagree.

SMILES	Mcl-1 Bim block	Arbovirus inh	Calpain2 inh	Mcl1 Noxa PPI	Mcl1-Bid inh	Calb biofilm kill
Cc1nc2scc(-c3ccccc3)c2c(=O)n1N=C1C=CC(=O)C=C1	1	-32	-80	63*	-8	-17
COc1ccc(C(=O)NC(=S)Nc2ccc3oc(=O)ccc3c2)cc1	-3	5	8	-4	45	-4
O=C(/C=C/Nc1ccc(F)cc1)c1ccc(Br)cc1	-2	-3	-50	-7	-12	11
Cn1c(=O)c2c(ncn2CC(=O)OCC(=O)NC(c2ccccc2)c2ccccc2)n(C)c1=O	0	-11	-10	-7	-5	21
CCCc1cc2c(OC(=O)CC)c(-c3ccc(C(=O)OCC)o3)c(=O)oc2cc1OC	0	58*	-274	20	-27	24
CCOC(=O)C(=O)Nc1ncc(Cl)s1	.	.	-14	-9	-5	21
Cc1c(C(=O)N2CCC(C)CC2)sc2ncnc(N3CCN(c4ccccc4)CC3)c12	-2	-3	63*	19	-7	.
CCCn1c(SCC(=O)NCCc2ccccc2)nnc1-c1ccco1	-2	5	-11	-14	-3	8
O=C(Cc1cccs1)Nc1nnc(CCc2ccccc2)s1	2	6	1	10	0	.
CC1(C)CC(=O)C(C=Nc2ccc(O)cc2)=C(O)C1	0	-11	-6	8	-11	.
COC(=O)Cn1c(=O)c2c(n(Cc3ccccc3)c1=O)N/C(=C/c1ccc(Br)cc1)C2=O	.	.	-31	54*	-21	11
Cc1ccc(NCc2ccccc2O)cc1	-1	-4	13	7	-103	.
NC(=O)C(=CNc1nc(-c2ccc(Cl)c(Cl)c2)cs1)C(N)=O	.	.	31	73*	-35	-3
Cc1ccccc1S(=O)(=O)Nc1ncnc2scc(-c3ccccc3)c12	0	58*	1	1	16	10
C[C@@H](NC(=O)c1nc[nH]c1C(=O)N[C@@H](CCCCNC(=O)OC(C)(C)C)C(=O)OC(C)(C)C)c1ccccc1	2	-17	61*	-79	-16	18
O=C(CNc1ccc2ccccc2c1)N/N=C/c1ccc([N+](=O)[O-])o1	0	2	18	70*	65*	5
c1ccc(Cc2cc[n+](Cc3ccccn3)cc2)cc1	.	.	0	-1	-14	13
Cc1ccc(NC(=O)C2CCCN(C(=O)c3ccc(Cl)cc3)C2)cc1S(=O)(=O)N1CCOCC1 (stereo not drawn)	0	5	3	21	-18	17
O=C(N[C@@H](Cc1ccccc1)C(=O)O)c1ccncc1	-1	2	-12	25	94*	17
Cc1c(C(=O)N2CCN(c3ccccn3)CC2)sc2ncnc(N3CCOCC3)c12	0	9	13	-9	-25	.
CCOC(=O)C1CCN(Cc2cc(C(C)(C)C)c(O)c(C(C)(C)C)c2)CC1	-2	15	14	-28	-26	15
COc1ccc(C2CC(c3ccccc3)=NN2C(=O)CN2CCN(Cc3ccccc3)CC2)cc1 (stereo not drawn)	-4	-12	12	9	-9	11
Cc1ccc2cc(C#N)c(SCC(=O)NNC(=O)Cc3ccccc3)nc2c1	-3	0	59*	-368	-26	-8
CC(C)N(C(=O)CSc1nnc(CSc2ncccn2)n1C)C(C)C	0	-2	-3	6	6	18
CC(=O)Nc1ncc2c(n1)CC(c1ccco1)CC2=O (stereo not drawn)	-1	-2	-21	1	-6	.
SMILES	Mcl-1 Bim block	Arbovirus inh	Calpain2 inh	Mcl1 Noxa PPI	Mcl1-Bid inh	Calb biofilm kill
Cc1cccc(Nc2sc(C(=O)c3cc4cc(Cl)ccc4o3)c(N)c2C#N)c1	.	.	3	68*	66*	20
O=S(=O)(Nc1cc(Sc2cccc3cccnc23)c(O)c2ccccc12)c1ccccc1	2	-45	-7	68*	-13	23
CCOc1ccc(C2C=C(c3ccc(C)cc3)Nc3ncnn32)cc1 (stereo not drawn)	7	32*	i	8	-24	.
Cc1ccnc(Nc2nc3ccccc3o2)n1	-3	-10	133*	-8	-6	.
O=C(N=C1c2ccccc2CN1c1ccc(F)c(Cl)c1)c1cccnc1Cl	-2	-3	-41	2	36	5
O=C(NNC(=O)c1ccncc1)c1ccncc1	-3	0	-16	-4	-34	.
CCOc1cc(S(=O)(=O)Nc2ccccc2CC)ccc1Cl	-1	-35	15	56*	9	.
COc1ccc2nc(N3C(=O)/C(=C/c4ccccc4)NC3=S)sc2c1	-4	-11	-2	64*	17	17
CN(C)S(=O)(=O)c1ccc(C(=O)OCC(=O)c2ccc3c(c2)NC(=O)CO3)cc1	.	.	3	-11	8	19
O=[N+]([O-])c1cc(/C=N\Nc2nccs2)ccc1O	1	12	20	101*	61*	.
COc1ccccc1N(CC(=O)NC1CCCC1)C(=O)c1oc(C(C)(C)C)cc1C	0	-10	7	8	-14	16
Cc1ccc(-c2cc(-c3ccc(Cl)cc3)c(C#N)c(N)n2)o1	-1	-23	-320	72*	23	.
CC(C)N=c1scc(-c2cccs2)n1/N=C/c1ccc(O)c(O)c1O	-3	-4	-59	52*	-94	8
CCOC(=O)C1=C(C)NC(=O)C(C(N)=O)C12CCCCC2 (stereo not drawn)	-1	4	-24	57*	-9	.
CCN(CC)S(=O)(=O)c1cccc(C(=O)N/N=C/c2ccc(O)c(O)c2O)c1	44*	-5	-18	95*	-81	14
O=C1COc2ccc(C(=O)COC(=O)c3sc4ccccc4c3Cl)cc2N1	0	-2	22	26	-5	16
Cc1ccc(Cl)cc1N(Cc1ccc(C(=O)NCc2cccnc2)cc1)S(=O)(=O)c1ccccc1	-4	-25	52*	-4	1	.
O=C(Cn1cc(C(=O)c2ccco2)c2ccccc21)Nc1ccccc1	7	2	61*	-6	-3	.
O=C(NC(=S)Nc1nc2c(s1)CCCC2)c1ccc(C(=O)c2ccccc2)cc1	-1	-8	-22	-2	-20	12
N#CC(c1nc2ccccc2nc1OCCO)S(=O)(=O)c1ccccc1 (stereo not drawn)	.	.	10	-3	-10	19
c1cnc2c(OCc3nc4ccccc4[nH]3)cccc2c1	2	4	56*	19	8	.
CC(Oc1ccc2ccc(=O)oc2c1)C(=O)c1ccccc1 (stereo not drawn)	-6	1	9	-4	52*	3
CS(=O)(=O)c1ccc(S(=O)CC(=O)Oc2ccc(Cl)cc2)c([N+](=O)[O-])c1 (stereo not drawn)	-1	-8	-30	10	-18	15
Cc1ccc(NS(=O)(=O)c2cc([N+](=O)[O-])ccc2NNC(=S)Nc2cccc(Cl)c2)c(C)c1	0	-42	44	88*	46	19
C=CCn1cc(/C=N/NC(=O)COc2cccc3cccnc23)c2ccccc21	0	-9	10	66*	89*	11
Cc1cc(-c2cc(-c3ccc(Cl)cc3)nc(N)c2C#N)co1	-3	-1	-249	67*	41	.
